Measured values from different studies.
Lines come from different studies, so protocols differ.
XDH: Xanthine dehydrogenase/oxidase (XDH, Bos taurus, UniProt P80457)
SIRT1: NAD-dependent protein deacetylase sirtuin-1 (SIRT1, Homo sapiens, UniProt Q96EB6)
SPHK2: Sphingosine kinase 2 (SPHK2, Homo sapiens, UniProt Q9NRA0)

| SMILES | target | read-out | action | technique | concentration | measurement | value |
| --- | --- | --- | --- | --- | --- | --- | --- |
| Oc1ncnc2[nH]ncc12 | XDH | enzyme activity | inhibitor | absorbance | 50 µg/mL | inhibition | 98.7% |
| N[C@@H]1CON=C1O | Alanine racemase, biosynthetic (alr, Escherichia coli K-12, UniProt P0A6B4) | enzyme activity | inhibitor | – | – | kinact/KI | 8.6 M⁻¹ s⁻¹ |
| CC(=S)NCCCC[C@H](NC(=O)OCc1ccccc1)C(=O)N[C@@H](Cc1c[nH]c2ccccc12)C(=O)N[C@@H](CCCNC(=N)N)C(N)=O | SIRT1 | enzyme activity | inhibitor | – | 1 µM | inhibition | 64% |
| O=C(Nc1ccc(CN2CCOCC2)c(C(F)(F)F)c1)c1ccc(C#Cc2cccc3cnccc23)cn1 | Oxidized purine nucleoside triphosphate hydrolase (NUDT1, Homo sapiens, UniProt P36639) | enzyme activity | activator | – | 3 µM | activity vs control | 140% |
| [H]/N=C(\N)N1CCC[C@H]1c1nc(-c2ccc(OCC=Cc3cccc(C(F)(F)F)c3)c(C(F)(F)F)c2)no1 | SPHK2 | enzyme activity | inhibitor | radiometric | 0.3 µM | inhibition | 56% |
| FC(F)(F)Oc1cccc(-c2cnc3ccc(-c4ccncc4)nn23)c1 | Tau-tubulin kinase 2 (TTBK2, Homo sapiens, UniProt Q6IQ55) | enzyme activity | inhibitor | radiometric | 5 µM | activity vs control | 105% |
| CC(C)(O)[C@H]1CC[C@H](Nc2ccc3ncc(-c4cccc(C(F)(F)F)c4)n3n2)CC1 | Testis-specific serine/threonine-protein kinase 6 (TSSK6, Homo sapiens, UniProt Q9BXA6) | enzyme activity | inhibitor | – | 1 µM | remaining activity | 97.7% |
| O=Cc1ccc(O)cc1 | XDH | enzyme activity | inhibitor | absorbance | 100 µg/mL | inhibition | 3.2% |
| CCCCc1ccc(CCc2ccc(-c3noc([C@@H]4CCCN4C(=N)N)n3)cc2C(F)(F)F)cc1 | SPHK2 | enzyme activity | inhibitor | radiometric | 0.3 µM | inhibition | 59% |
| CCCCCc1cc(=O)c2cc(Cl)cc(Br)c2o1 | SIRT1 | enzyme activity | inhibitor | fluorescence | 200 µM | inhibition | 9.8% |
| CCOC(=O)[C@](CC)(CCCS(=O)(=O)CCOCCOCCNC(=O)OC(C)(C)C)NC(=O)c1ccc(C2CC2)c(Cc2ccc(F)cc2)n1 | Cannabinoid receptor 2 (Cnr2, Mus musculus, UniProt P47936) | cAMP | agonist | – | – | Emax | 80% |
| Cn1c(=O)[nH]c(=O)c2c1nc(S)n2CC(O)COc1ccc(Cl)cc1 (centres unmarked) | Legumain (Homo sapiens, UniProt Q99538) | enzyme activity | inhibitor | fluorescence | – | kinact/KI | 14800 M⁻¹ s⁻¹ |
| O=C1CC(CCc2c[nH]c3ccccc23)Oc2c(Br)cc(Cl)cc21 (centres unmarked) | SIRT1 | enzyme activity | inhibitor | fluorescence | 200 µM | inhibition | 19% |
| C[C@]12CC[C@@H]3c4ccc(O)cc4CC[C@H]3[C@@H]1CC[C@@H]2O | Protein disulfide-isomerase (P4HB, Homo sapiens, UniProt P07237) | thermal stability | – | DSF | 100 µM | ΔTm | 1.38 °C |
